Assays:
[1] = biological target: Muscarinic acetylcholine receptor; experiment: Compound was evaluated for the inhibition of [3H]QNB binding to Muscarinic acetylcholine receptor from male Olac rat brain.
Mus musculus [2] = experiment: Dose below which no catalepsy was observed at any time period (following p.o. dosing); format: functional
Summary of the method: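 CFW mice (21-23 g), three per group, dosed orally in water or 0.5% carboxymethylcellulose. Checked at 0.25, 2.5 and 5.0 h for holding one hind limb on a 2-cm rubber bung and staying on a vertical grid, judged against a control by a trained observer.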

[3] = biological target: D(2) dopamine receptor (Bos taurus) (UniProt P20288); experiment: Inhibition of [3H]spiperone binding to Dopamine receptor D2 from calf caudate
Rattus norvegicus [4] = experiment: Rotarod response in rat to assess muscular incoordination (following p.o. dosing); format: functional
Summary of the method: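 Male Olac-Wistar rats (140-150 g), five per group, fed ad libitum, dosed orally. Tested 1 and 2 h later on a horizontal rod (2 rpm, 32 mm diameter), maximum 30 s. Mean time compared with vehicle controls by Mann-Whitney U test, significant at p < 0.05.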

Rattus norvegicus [5] = experiment: Compound administered perorally was evaluated for the conditioned avoidance response in rats; format: functional
Summary of the method: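 Olac-Wistar rats (120-130 g) trained to cross a shuttle box on a 5-s buzzer, with mild shock if no response within 1 s after it ends. Only high-responders used. Groups of five were dosed orally in water or 0.5% carboxymethylcellulose 1 h 50 min before testing. After 10-min habituation they were tested 20 min. Blockade = shocks as % of stimuli presented.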

Mus musculus [6] = experiment: Compound administered perorally was evaluated for the hypothermia (rectal temperature) in mice; format: functional
Summary of the method: (§1)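 Groups of three CFW mice (21-23 g) received oral compound in water or 0.5% carboxymethylcellulose. Rectal temperature was taken at 0.25, 2.5 and 5.0 h. Mean change from the group's initial mean was summed over the three times. Hypothermia scored if the summed reduction was >4 °C.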

[7] = biological target: D(2) dopamine receptor (Bos taurus) (UniProt P20288); experiment: Inhibition of [3H]spiperone binding to dopamine receptor D2 from calf caudate
[8] = biological target: Muscarinic acetylcholine receptor; experiment: Inhibition of [3H]QNB binding to muscarinic cholinergic receptor from male Olac rat brain.
Mus musculus [9] = experiment: Compound administered perorally was evaluated for the hypothermia (rectal temperature ) in mice; format: functional; summary of the method: as §1

| SMILES | IC50 [1] | EDmin (Mus musculus [2]) | IC50 [3] | ED (Rattus norvegicus [4]) | ED (Rattus norvegicus [5]) | EDmin (Mus musculus [6]) | IC50 [7] | IC50 [8] | EDmin (Mus musculus [9]) |
| --- | --- | --- | --- | --- | --- | --- | --- | --- | --- |
| CN1CCN(C2=Nc3cc(C(F)(F)F)ccc3Nc3nn(C)cc32)CC1 | > 10 µM | 200 mg/kg | 1.6 µM | >30 mg/kg | 25 mg/kg | 50 mg/kg | – | – | – |
| Cn1cc2c(n1)Nc1ccc(F)cc1N=C2N1CCOCC1 | > 100 µM | >400 mg/kg | > 100 µM | >50 mg/kg | >50 mg/kg | 200 mg/kg | – | – | – |
| Cc1c2c(nn1C)C(N1CCN(C)CC1)=Nc1cc(F)ccc1N2 | – | – | > 10 µM | – | – | – | – | – | – |
| CCOC(=O)N1CCN(C2=Nc3cc(F)ccc3Nc3nn(C)cc32)CC1 | > 100 µM | >200 mg/kg | > 10 µM | >50 mg/kg | >50 mg/kg | >200 mg/kg | – | – | – |
| CN1CCN(C2=Nc3cc(F)ccc3Nc3nn(C)c(-c4ccccc4)c32)CC1 | – | >400 mg/kg | – | >50 mg/kg | >50 mg/kg | 200 mg/kg | 2.1 µM | > 100 µM | – |
| CC(C)Cn1cc2c(n1)Nc1ccc(Cl)cc1N=C2N1CCN(C)CC1 | – | 200 mg/kg | – | >50 mg/kg | >50 mg/kg | 50 mg/kg | 3.3 µM | > 10 µM | – |
| CN(C)CCNC1=Nc2cc(F)ccc2Nc2nn(C)cc21 | 6.1 µM | >400 mg/kg | > 10 µM | >50 mg/kg | >50 mg/kg | >400 mg/kg | – | – | – |
| CCn1cc2c(n1)Nc1cc(Cl)c(Cl)cc1N=C2N1CCN(C)CC1 | > 1 µM | 200 mg/kg | 3.8 µM | 20 mg/kg | >20 mg/kg | 50 mg/kg | – | – | – |
| CCn1cc2c(n1)Nc1ccc(Cl)cc1N=C2N1CCN(C)CC1 | – | >400 mg/kg | – | 20 mg/kg | >15 mg/kg | 6.25 mg/kg | 0.34 µM | > 1 µM | – |
| CN1CCN(C2=Nc3cc(F)c(F)cc3Nc3nn(C)cc32)CC1 | – | >200 mg/kg | – | >50 mg/kg | 50 mg/kg | 25 mg/kg | 0.76 µM | 21 µM | – |
| Cn1cc2c(n1)Nc1ccc(F)cc1N=C2N1CCCCC1 | > 10 µM | >400 mg/kg | > 10 µM | >50 mg/kg | 50 mg/kg | 400 mg/kg | – | – | – |
| Cn1cc2c(n1)Nc1ccc(F)cc1N=C2N1CCNCC1 | > 10 µM | >400 mg/kg | 5.2 µM | >50 mg/kg | >50 mg/kg | – | – | – | 200 mg/kg |
| CN1CCN(C2=Nc3cc(I)ccc3Nc3nn(C)cc32)CC1 | – | 50 mg/kg | > 1 µM | 25 mg/kg | >20 mg/kg | 50 mg/kg | – | – | – |
| CN1CCN(C2=Nc3cc(F)ccc3Nc3nn(-c4ccccc4)cc32)CC1 | – | >200 mg/kg | 2.6 µM | >50 mg/kg | 50 mg/kg | >200 mg/kg | – | > 10 µM | – |
| CN1CCN(C2=Nc3cc(C(=O)c4ccccc4)ccc3Nc3nn(C)cc32)CC1 | > 1 µM | >400 mg/kg | > 10 µM | >50 mg/kg | >50 mg/kg | >400 mg/kg | – | – | – |
| CN1CCN(C2=Nc3cc(Cl)c(Cl)cc3Nc3nn(C)cc32)CC1 | > 1 µM | 50 mg/kg | > 10 µM | >50 mg/kg | >20 mg/kg | – | – | – | 25 mg/kg |
| Cn1cc2c(n1)Nc1ccc(F)cc1N=C2N1CCN(CCO)CC1 | > 100 µM | >200 mg/kg | 5.1 µM | >50 mg/kg | >50 mg/kg | >200 mg/kg | – | – | – |
| CN1CCN(C2=Nc3cc(F)ccc3Nc3nn(Cc4ccccc4)cc32)CC1 | – | >400 mg/kg | – | >50 mg/kg | 50 mg/kg | 100 mg/kg | 0.4 µM | > 100 µM | – |
| Cc1nn(C)c2c1Nc1ccc(F)cc1N=C2N1CCN(C)CC1 | > 100 µM | >200 mg/kg | > 10 µM | >50 mg/kg | >50 mg/kg | >200 mg/kg | – | – | – |
| CN1CCN(C2=Nc3cccc(Cl)c3Nc3nn(C)cc32)CC1 | > 100 µM | 184 mg/kg | 4.7 µM | >50 mg/kg | >50 mg/kg | 184 mg/kg | – | – | – |
| CN1CCN(C2=Nc3cc(S(C)(=O)=O)ccc3Nc3nn(C)cc32)CC1 | > 100 µM | >200 mg/kg | > 10 µM | >50 mg/kg | – | >200 mg/kg | – | – | – |
| Cn1cc2c(n1)Nc1ccc(F)cc1N=C2N1CCN(Cc2ccccc2)CC1 | > 100 µM | >200 mg/kg | 2.7 µM | 50 mg/kg | >50 mg/kg | 50 mg/kg | – | – | – |
| CN1CCN(C2=Nc3cc(Cl)ccc3Nc3nn(C4CCCC4)cc32)CC1 | – | >400 mg/kg | – | >50 mg/kg | 50 mg/kg | 50 mg/kg | 0.14 µM | > 10 µM | – |
| Cn1cc2c(n1)Nc1ccc(F)cc1N=C2N1CC[N+](C)([O-])CC1 | – | 100 mg/kg | – | >50 mg/kg | >50 mg/kg | 50 mg/kg | > 10 µM | > 1 µM | – |
| CCCCCCCCCCn1cc2c(n1)Nc1ccc(Cl)cc1N=C2N1CCN(C)CC1 | > 10 µM | >400 mg/kg | 2.5 µM | >50 mg/kg | >50 mg/kg | – | – | – | >400 mg/kg |
| CN1CCN(C2=Nc3ccc(Cl)cc3Nc3nn(C)cc32)CC1 | > 100 µM | >400 mg/kg | > 10 µM | >50 mg/kg | >50 mg/kg | 100 mg/kg | – | – | – |
| Cn1cc2c(n1)Nc1ccc(F)cc1N=C2N1CCN(CC2CC2)CC1 | > 10 µM | 100 mg/kg | 0.9 µM | 30 mg/kg | >15 mg/kg | 50 mg/kg | – | – | – |
| Cn1cc2c(n1)Nc1ccc(Cl)cc1N=C2N | > 100 µM | >25 mg/kg | > 10 µM | >50 mg/kg | >25 mg/kg | 25 mg/kg | – | – | – |
| CN1CCN(C2=Nc3c(Cl)cccc3Nc3nn(C)cc32)CC1 | > 100 µM | >400 mg/kg | 0.86 µM | >50 mg/kg | >50 mg/kg | 25 mg/kg | – | – | – |

— ChEMBL document CHEMBL1124378, “Synthesis and pharmacological evaluation of a series of 4-piperazinylpyrazolo[3,4-b]- and -[4,3-b][1,5]benzodiazepines as potential anxiolytics” (J Med Chem, 1989)
